Measurements taken from the EternaBench riboswitch data.

Test system: MS2 coat protein
Assay: apparent Kd, MS2 coat protein; higher = weaker binding; RNA-MaP array; FMN 200 µM where present
Method in brief: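 Stalled E. coli RNA polymerase transcribed the designs on Illumina sequencing-chip clusters. SNAP-549-labelled MS2 coat protein was titrated from 0.7 or 1.5 nM, doubling to 3 µM, without and then with constant ligand, in 100 mM Tris-HCl pH 7.5, 80 mM KCl, 4 mM MgCl2, BSA, DTT, yeast tRNA and Tween-20. Per-cluster binding curves were fitted to green signal normalised to red-channel RNA signal and control-cluster median Fmax. The apparent Kd is the median of the filtered fits.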

[1] = designed as: OFF switch for flavin mononucleotide, no ligand
[2] = ligand present: flavin mononucleotide, designed as: OFF switch for flavin mononucleotide
[3] = designed as: ON switch for flavin mononucleotide, no ligand
[4] = ligand present: flavin mononucleotide, designed as: ON switch for flavin mononucleotide

Sequence	apparent Kd [1] [nM]	apparent Kd [2] [nM]	apparent Kd [3] [nM]	apparent Kd [4] [nM]
CGUGCUUAUGUAGGAUAUGGUUAUCUAUGUCUAGUUACUAGACAUAGAUAACCAGAAGGACAUGAGGAUCACCCAUGUAGCACG	14.6	25.8		
CGAGUUUUUGAGAAGGCAUAUAAUAAGAUUUCCCAUGUUAACAUGAGGAUCACCCAUGUUUAGUAUGAGGAUAUCAGUAGGUCG	5.79	5.8		
CAAUUUAUUGCAGGAUAUACAAUACAAUGAUUAGUAGAAGGGUAUAAUACAUGAGGAUCACCCAUGUCAUGUGUCAUAAUAACC	36.7	27.6		
CCGUUGAUGGGACAGGAUAUGACUGUCGUCACAUGAGGAUCACCCAUGUCCCGGCAAUGCCACCGUUAGAAGGGUCCCGUCUCGG			16	15.9
GGGUGAUGUAGAGGAUAUCCAGGACGAUACAGAGGAGAAGGCUACAUGAGGAUCACCCAUGUCACCGGGAUAAAGCUGUAGAGU	39.8	109		
CCUGUGGCAUGAGGAUAUGGUCAGCUUUGCUGACCAGAAGGCAUGUCAAUAGACAUGAGGAUCACCCAUGUAGUUAACACAGGA			535	42.6
GAAGCACAUGAGGAUCACCCAUGUGAGGAUAUCCGUCUGGUCCGGCCGGGCCAGUACCGGAGAAGGCGCGUCGA	34.7	29.7		
CUUUUGUGAGGAUAUCAGUUGUAAAAAAAUAAAAUUACUACUGAGAAGGCACAUGAGGAUCACCCAUGUUCCUC	35	140		
AUCAGCUCGUGAGGAUAUACAUGAUAGAUCGAUUAAUUAAUUAAUUUAACAUGAGGAUCACCCAUGUAGAAGGCACGAGCUGAU	56.1	61.7		
CGUUCUAGAGGAUAUACAGCUUAUGUACGGCGAUCUGGACAACAUGAGGAUCACCCAUGUAGAAGGCUAAGCAC	36.4	69		
GGAUAGGACAGAGGAUAUACGUGCUAGAGAUACUAGCAAAAUUUCCUCACAUGAGGAUCACCCAUGUAGAAGGCUGUCCGAUCG	14.6	323		
UAUAUAUAGGCAGGAUAUACAUGAAUAUAUAUAAUAUAAUAUGAUGUAACAUGAGGAUCACCCAUGUAGAAGGGCCAAUAUAUA	32.6	64.9		
GGAUCGUAUGUGAGGAUAUACCACUGGAUACAGUGGUAGAAGGCACAUGAGGAUCACCCAUGUCCUAUCGAUCC	146	196		
UUCAAAUUCGUAGGAUAUGUAUAAAUUUUCUACAUGAGGAUCACCCAUGUUUCCAUUUUAAAUUGACAGAAGGACGUAAUCUAA			30	9.73
UUAUUUAGGUAGGAUAUCGAUACUAAUUAUUAUCGAGAAGGGUCUACAUGAGGAUCACCCAUGUUAGCAUGUUU	28	27.7		
CGUAGCUCCUGUUCGAAUCUCCGUGAGGAUAUCUUCAGACAUGAGGAUCACCCAUGUACAAAGGAAGAGAAGGCACGGUCCGAU			4.86	4.33
UUAAUUAUACAAGGAUAUCUAUUGUUCUUUCGACAUACAUGAGGAUCACCCAUGUUAAUAUAUAUAGAGAAGGUGUAUUUUCAG			42.2	26.3
AUUACAUGAGGAUCACCCAUGUACGGCACGUUUCAAAACAGUGAGGAUAUACGAUAUGUAGGAACGUAGAAGGCACUGGGUGCA			82.7	35.9
CGUAGGAUCCAGAAGGCAUGUACAUGAGGAUCACCCAUGUCGAAAGACAUGAGGAUAUGGAUCCUACGAAAAGUGCGAAAGCAC			56.4	6.15
CAGUGCUGUUGAGAGGAUAUGCGGCGACGGACAUGAGGAUCACCCAUGUUAGCGACAGCGUUGCGGCAGAAGGCUCUGCCCGCUG			21	13.7
CGUAGUUGGUAAGGAUAUCCUACACUAUUCUGACCCGUGCAAGCUACAUGAGGAUCACCCAUGUGGGAGAAGGUGCGUCAACGU	10.8	10.9		
UGUACUCAAAGAGUACCAAUACGAACAUGAGGAUCACCCAUGUAGGAUAUGCUACUCAAAGAGUAGCAGAAGGACAUGUGCCUA	19	76.3		
UGGGUAAAUGUAGGAUAUUUAUAUUAAUAGUAUGGAGAAGGACAUGAGGAUCACCCAUGUACAGGGAGUUACCCAUUUCCUCUC	670	662		
UACAUGAGGAUCACCCAUGUUUUGUCGUGUAUGGUAUUUAUCUAGGAUAUCAUUUUAUUUAGGUAUGAGAAGGAGAAUAUUAAU	35.4	36.2		
GGGUACAUAGGAGGAUAUCAUGUAAAUACAUGAGGAUCACCCAUGUCGAUGGAGACAUCGGAGAUUGAGAAGGCCGAUGUACCG			240	10.6
AGAGUGUCAGGAUAUCCUGCUGUGCGGAAUCUGUAUUCACGGGAGAAGGGACAUGAGGAUCACCCAUGUUUGAG	18.9	28.1		
GUCAGCUCGUGAGGAUAUACAUGAUAGAUCGAUUAAUUAAUUAAUUUAACAUGAGGAUCACCCAUGUAGAAGGUACGAGCUGAU	61.6	45.2		
UUCAGCUCGUGAGGAUAUACAUGUGCUGGAAACAGCACUAAAGUUUUCACAUGAGGAUCACCCAUGUAGAAGGCACGAGCUGAG	15.6	34.5		

Sequence	apparent Kd [1] [nM]	apparent Kd [2] [nM]	apparent Kd [3] [nM]	apparent Kd [4] [nM]
GACAUGGUCUAGAAGGCCUAUCUAUUUAAGUACGAUUUAGAACAGCAUAGGAGGAUAUGGCUAACAUGAGGAUCACCCAUGUUC			49	23.3
GGAGACCUCACAGGAUAUGCUGGACUUUGUCCAGCAGAAGGGUGGAAACAUGAGGAUCACCCAUGUAUGGUCUCCAAAUUUAAU			89	8.74
CUCAGCUCGUCAGGAUAUACGUCACUGCUUCGGCAGUGUGGUAAGAUCACAUGAGGAUCACCCAUGUAGAAGGGACGAGCUGAG	11.5	245		
AAGAGACAUCAGAAGGGAGCCCGAACGCGCGGCUCAGGAUAUGAGAUCUUAUGUAGUACGACAUGAGGAUCACCCAUGUCCGCG			28.2	8.05
GGGUGCUCACCGCCUUAACAUGAGGAUCACCCAUGUGGAGUGCAGGAUAUACGUCUCUAUCAUACGUAGAAGGGCACCGCGCAG	5.45	5.9		
ACUGCCCGAGAGAAGGGAACAUGAGGAUCACCCAUGUUACCUCACCUGGUGACGGAACUCCAAGUUCAGGAUAUCUCGAACGGU	5.23	6.51		
AAUAUGUUGCAGAAGGUUAUAUUUAUUUAGUACCUCAUGACAUGAGGAUCACCCAUGUUUUUGUUGAAGGAUAUGCAAUAUAUU	17.1	13.7		
ACAUUGCGAGGAUAUACAUGAGGAUCACCCAUGUGGUAGCAGAUACGGUAGGGCUAGUGUAGAAGGUGUCAUGG	112	96.3		
AAGAAAGUUUACGAGGAUAUGUUCCGCAUAACAUGAGGAUCACCCAUGUGAACAAGAAAGGCGACGCAGAAGGCGUGAGCAAAGA			359	43.2
AGUAGAUCAGGAUAUACAUAAAUGAUAAUUAUGUAACUUCAACAUGAGGAUCACCCAUGUAGAAGGGAUCUACA	16.3	15		
GUGGUCAGACAUGAGGAUCACCCAUGUGGAAUAAAUAACAGACAGGAUAUAUAAUAUAGGAUAUAGUAGAAGGGUCGAUUGGUG			81.9	85.8
AUUAUUUAUAGUUAUUUUUAUUUUACAGAAGGUGAAUUAUUUACAUGAGGAUCACCCAUGUUCUUCAAGGAUAUGUUGUUAUAC			49.4	22.1
AAUGUUUGAUUCCACUUACACAUGAGGAUCACCCAUGUUAUCGAGGAUAUGCAUUAGAGUGUUUAGCAGAAGGCGAUGUAAUUG	8.46	25		
GGGUACAUCGGAGGAUAUCAUGUAAAUACAUGAGGAUCACCCAUGUCGAUGGAGACAUCGGAGAUUGAGAAGGCCCAUGUACCG			199	10.8
GUGUACGGAGGAUAUGCUGGAAUCUAGCGAAGCUAGGUUCCACAUGAGGAUCACCCAUGUAGAAGGUCGUACAC	39.3	16.1		
CCCUAGGUAGGAUAUACUUGGGCUCGGCUGAUGUGCCUAAAACAUGAGGAUCACCCAUGUAGAAGGACUAAGGC	12.4	10.8		
AAAUCAGUAGGAUAUACGAUUUUAUGCUAGAUAGAGGGACCACAUGAGGAUCACCCAUGUAGAAGGACUAGAUA	20.2	21.4		
CGCUGGACUGAGAAGGCCAUGUGGGACGCGAACAGUGAUGUUAGGGCAUGGAGGAUAUCAGACAUGAGGAUCACCCAUGUAACC			392	38
GUGGCACAUGAGGAUCACCCAUGUCAGGAUAUCGCGUGGUUUUUUGCGGCCGCGCGCGCGAGAAGGGACGUCUU	39.2	38.1		
GCCGAUUAAGUCAGGAUAUACCUAUGGAUACAUAGGUAGAAGGGACAUGAGGAUCACCCAUGUUCCUCUACGGC	12.9	25.8		
CGUGACGACAUAGGAUAUUGAUACAUGAGGAUCACCCAUGUCAACCAUUUAUCUCAAAUUGUUGACAAGAAGGAUGUGGUCACG			263	13.6
CGUAGUCCGUAGAAGGGUGACAUGAGGAUCACCCAUGUGCGAGCCGAGGGAGUCAGCGGCUCGCCACAGGAUAUACGGAGCACG			44.5	52.9
UAGUAUAAGGGCAUUAAACAUGAGGAUCACCCAUGUACGUUAGAGGAUAUGCAUUACAGUUGAAAGUAGAAGGUUAGAGAAGGG	45.6	50.1		
AACAGUACAGGAUAUACAUGAGGAUCACCCAUGUGAUCAUCAAGUGCCGUAGCACGAAGUAGAAGGGUACUGGA	207	57		
CUAUAUAAUGCCUCAUGUACAUGAGGAUCACCCAUGUUAACUUAGGAUAUAUUUAUAUUGAUAGAGUAGAAGGAAGUACUAUUU	14.2	12.9		
UCCUCGAUGUAGAAGGCCGCGUCCGGCUCACGCGGAGGAUAUACAUGAGGAUCACCCAUGUGUCUGUGCCUUAUAUGGUACGGA	111	10.5		
AAACACGGACAUGAGGAUCACCCAUGUGGCGAAAGCCUAACUAGAAGGCAGUAUGCAAAGCAUUCUGAGGAUAUGGGUUCCGUG			188	18.1
